# From ChEMBL document CHEMBL1139961, “Synthesis and evaluation of isoxazole derivatives as lysophosphatidic acid (LPA) antagonists” (Bioorg Med Chem Lett, 2007)
# How the values were obtained:
# [1] = target: Lysophosphatidic acid receptor 1 (Rattus norvegicus, UniProt P61794); test: Antagonist activity at LPA1 receptor in rat hepatic stellate cells assessed as inhibition of lysophosphatidic acid-induced intracellular calcium influx; assay type: functional, cell-based
# Method in brief: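 Stellate cells isolated from male Wistar rat liver, seeded overnight at 24,000 cells/well. Loaded with 4 µM Fluo-3 AM in buffer (0.1% BSA, 20 mM Hepes, HBSS, 2.5 mM probenecid), 37 °C, 1 h, then FLIPR Ca2+ read. Test substance added with LPA at 5 µM final. LPA without compound = 100%, no LPA = 0%. IC50 is the mean of at least two runs.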
# [2] = target: Lysophosphatidic acid receptor 1 (Homo sapiens, UniProt Q92633); test: Antagonist activity at human recombinant LPA1 receptor expressed in CHOK1 cells assessed as inhibition of lysophosphatidic acid-induced intracellular calcium influx; assay type: functional, cell-based, CHO-K1
# Chain of Lysophosphatidic acid receptor 1 (Homo sapiens, UniProt Q92633) (Q92633 whole entry): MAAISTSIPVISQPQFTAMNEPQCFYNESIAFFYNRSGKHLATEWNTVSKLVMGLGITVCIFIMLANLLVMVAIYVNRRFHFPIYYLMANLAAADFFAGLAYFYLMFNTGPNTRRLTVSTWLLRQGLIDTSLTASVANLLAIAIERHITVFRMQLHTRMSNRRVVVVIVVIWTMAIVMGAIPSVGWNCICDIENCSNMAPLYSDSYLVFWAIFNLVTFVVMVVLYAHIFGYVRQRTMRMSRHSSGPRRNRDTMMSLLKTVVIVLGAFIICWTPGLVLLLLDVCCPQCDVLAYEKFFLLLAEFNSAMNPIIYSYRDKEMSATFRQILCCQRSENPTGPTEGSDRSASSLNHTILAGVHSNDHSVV
# Method in brief: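 LPA1-transfected CHO-K1 cells grown in aMEM/F12 with 400 µg/ml Zeocin and 7% FBS. Loaded with Fluo-3 AM in 20 mM Hepes/HBSS/2.5 mM probenecid, 1 h, 37 °C. Washed, resuspended with 0.1% BSA, 24,000 cells/well. FLIPR fluorescence (ex 488/em 540 nm) read before and after compound addition, with or without 1 µM LPA. IC50 is the mean of at least two runs.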
# Chain of Lysophosphatidic acid receptor 1 (Rattus norvegicus, UniProt P61794) (P61794 whole entry): as the sequence (Q92633 whole entry) above, with I4A, I8S, P22Q, H40Y, I61V, E193D, N194H, I269V, S331N, T335N counted along it
Compound,IC50 [1] [nM],IC50 [2] [nM]
CC(OC(=O)Nc1conc1-c1ccc(CS(=O)(=O)CCC(=O)O)cc1)c1ccccc1Cl (centres undefined),110,280
CC(OC(=O)Nc1conc1-c1ccc(CSCCC(=O)O)cc1)C1=C(Cl)CCCC1 (centres undefined),56,170
CC(OC(=O)Nc1conc1-c1ccc(NC(=O)CCC(=O)O)cc1)c1ccccc1Cl (centres undefined),73,140
CC(OC(=O)Nc1conc1-c1ccc(CSCCC(=O)O)cc1)c1ccccc1Cl (centres undefined),49,220
CC(OC(=O)Nc1conc1-c1ccc(CCC(C)(C)CC(=O)O)cc1)c1ccccc1Cl (centres undefined),120,370
CC(OC(=O)Nc1conc1-c1ccc(CSCCS(=O)(=O)O)cc1)c1ccccc1Cl (centres undefined),74,430
CC(OC(=O)Nc1cnoc1-c1ccc(CSCCC(=O)O)cc1)c1ccccc1Cl (centres undefined),81,260
CC(OC(=O)Nc1conc1-c1ccc(CSCCC(=O)O)cc1)C1=C(Cl)CCC1 (centres undefined),29,130
CC(OC(=O)Nc1conc1-c1ccc(CCCCC(=O)O)cc1)c1ccccc1Cl (centres undefined),72,200
Cc1noc(-c2ccc(CSCCC(=O)O)cc2)c1NC(=O)OC(C)c1ccccc1Cl (centres undefined),160,510
CC(OC(=O)Nc1ccccc1-c1ccc(CSCCC(=O)O)cc1)c1ccccc1Cl (centres undefined),> 20000,> 40000
CC(OC(=O)Nc1conc1-c1ccc(CCSCC(=O)O)cc1)c1ccccc1Cl (centres undefined),100,130
